Activity calls are given as the source filed them. The calls are words filed in the database; no cut-off is given here.
How the values were obtained:
Homo sapiens = organism: Homo sapiens; conditions: at 0.5 µM;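 further: HDAC activity measured in a nuclear extract, with percent inhibition expressed against control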
Histone deacetylase 1 [1] = molecular target: T1, Histone deacetylase 1 (Homo sapiens, UniProt Q13547); assay: Inhibition of recombinant HDAC1 (unknown origin) expressed in baculovirus expression system using Ac-peptide-AMC as substrate preincubated for 15 mins followed by substrate addition by fluorescence based protease coupled assay
Histone deacetylase 1 [2] = molecular target: T1, Histone deacetylase 1; assay: Potency index, ratio of SAHA IC50 to compound IC50 for inhibition of recombinant HDAC1 (unknown origin) expressed in baculovirus expression system
MDA-MB-231 = assay: Antiproliferative activity against human MDA-MB-231 cells assessed as reduction in cell viability after 48 hrs by SRB assay; format: functional, cell-based; conditions: MDA-MB-231, 48 h
MCF7 = assay: Antiproliferative activity against human MCF7 cells assessed as reduction in cell viability after 48 hrs by SRB assay; format: functional, cell-based; conditions: MCF7, 48 h
A549 [3] = assay: Antiproliferative activity against human A549 cells assessed as reduction in cell viability after 48 hrs by SRB assay; format: functional, cell-based; conditions: A549, 48 h
Summary of the method: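 A549 cells in RPMI 1640 with 10% FBS at 37 °C, 5% CO₂, seeded 24 h before treatment at various concentrations. Cells were fixed with 10% TCA for 1 h at 4 °C and stained with 0.4% SRB for 5 min at room temperature. After 1% acetic acid washes, dye was dissolved in 10 mM Tris and A540 read. IC50 from three independent experiments in triplicate, mean ± SD.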

MCF-10A = assay: Cytotoxicity against human MCF10A cells assessed as reduction in cell viability after 48 hrs by SRB assay; format: ADME, cell-based
[4] = Cytotoxicity against human MCF10F cells assessed as reduction in cell viability after 48 hrs by SRB assay; format: ADME, cell-based; conditions: MCF-10F
BEAS-2B = assay: Cytotoxicity against human BEAS2B cells assessed as reduction in cell viability after 48 hrs by SRB assay; format: ADME, cell-based
A549 [5] = assay: Inhibition of colony formation in human A549 cells at 1 to 2.5 uM after 7 days by crystal violet staining based assay; format: functional, cell-based
Summary of the method: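 A549 cells plated at 800 per 35 mm dish and treated for one week, with medium replenished every 24 h. Cells were washed with PBS, fixed in methanol and stained with 1% crystal violet for 15 min. Colonies were counted. Triplicate, repeated three times.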

A549 [6] = assay: Antimetastatic activity in human A549 cells reduction in cell migration after 24 hrs by wound healing assay; format: functional, cell-based
Summary of the method: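 A549 cells (1.5x10⁵) plated in 6-well dishes and grown overnight to confluent monolayers. Monolayers were wounded with a pipette tip, then treated at various concentrations for 24 h. Wounds were photographed at 0, 12 and 24 h and migration distance measured. Result is % wound closure relative to 0 h. Triplicate, repeated three times.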

Histone deacetylase 1 [7] = molecular target: T1, Histone deacetylase 1; assay: Inhibition of HDAC1 in human A549 cells assessed as increase in H3 acetylation after 24 hrs by immunoblot analysis; format: cell-based
Summary of the method: (§1)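 A549 cells exposed to 1.0, 2.5 and 5.0 µM for 24 h, then immunoblotted for acetylated histone H3 and H4. RIPA lysates (35 µg) run on 15% SDS-PAGE and transferred to PVDF. Primary antibody 1:1000 overnight at 4 °C, HRP secondary 1:20000, ECL. Densitometry relative to β-actin; three independent experiments.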

Histone deacetylase 1 [8] = molecular target: T1, Histone deacetylase 1; assay: Inhibition of HDAC1 in human A549 cells assessed as increase in H4 acetylation after 24 hrs by immunoblot analysis; format: cell-based
Summary of the method: as §1

A549 [9] = assay: Induction of cell cycle arrest in human A549 cells assessed as accumulation at G2/M phase at 5 uM after 24 hrs by PI/RNaseA staining based flow cytometry analysis relative to control; format: functional
Summary of the method: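 A549 cells treated for 24 h, with vehicle as control. Cells were fixed in 70% ice-cold ethanol overnight at −20 °C, then stained with PI containing RNase A for 30 min at 37 °C. DNA content was read by flow cytometry. Mean ± SD of phase percentages from three independent experiments.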

A549 [10] = assay: Induction of G2/M cell cycle arrest in human A549 cells assessed as decrease in CDK1 expression at 1 to 2.5 uM by Western blot analysis; format: functional, cell-based
Summary of the method: (§2)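 Cell-cycle arm: A549 whole-cell lysates probed for CDK1 and cyclin B. Lysis in RIPA buffer; 35 µg protein run on 15% SDS-PAGE and blotted to PVDF. Blocked in 5% milk/PBST; primary antibody 1:1000 at 4 °C overnight, HRP secondary 1:20000 for 1 h at room temperature, ECL detection. Densitometry relative to β-actin; three separate experiments.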

A549 [11] = assay: Induction of G2/M cell cycle arrest in human A549 cells assessed as decrease in CyclinB1 expression at 1 to 2.5 uM by Western blot analysis; format: functional, cell-based
Summary of the method: as §2

A549 [12] = assay: Induction of apoptosis in human A549 cells assessed as viable cells at 5 uM after 72 hrs by Annexin V-phycoerythrin/7-AAD staining based flow cytometric analysis (reference value: 96.57%); format: functional
A549 [13] = assay: Induction of apoptosis in human A549 cells assessed as early apoptotic cells at 5 uM after 72 hrs by Annexin V-phycoerythrin/7-AAD staining based flow cytometric analysis (reference value: 1.13%); format: functional
A549 [14] = assay: Induction of apoptosis in human A549 cells assessed as late apoptotic cells at 5 uM after 72 hrs by Annexin V-phycoerythrin/7-AAD staining based flow cytometric analysis (reference value: 1.84%); format: functional
A549 [15] = assay: Induction of apoptosis in human A549 cells assessed as necrotic cells at 5 uM after 72 hrs by Annexin V-phycoerythrin/7-AAD staining based flow cytometric analysis (reference value: 0.45%); format: functional
A549 [16] = assay: Induction of apoptosis in human A549 cells assessed as viable cells at 1 uM after 72 hrs by Annexin V-phycoerythrin/7-AAD staining based flow cytometric analysis (reference value: 96.57%); format: functional; conditions: A549, 72 h, read-out: Activity
A549 [17] = assay: Induction of apoptosis in human A549 cells assessed as early apoptotic cells at 1 uM after 72 hrs by Annexin V-phycoerythrin/7-AAD staining based flow cytometric analysis (reference value: 1.13%); format: functional
A549 [18] = assay: Induction of apoptosis in human A549 cells assessed as late apoptotic cells at 1 uM after 72 hrs by Annexin V-phycoerythrin/7-AAD staining based flow cytometric analysis (reference value: 1.84%); format: functional
A549 [19] = assay: Induction of apoptosis in human A549 cells assessed as necrotic cells at 1 uM after 72 hrs by Annexin V-phycoerythrin/7-AAD staining based flow cytometric analysis (reference value: 0.45%); format: functional
A549 [20] = assay: Induction of apoptosis in human A549 cells assessed as viable cells at 2.5 uM after 72 hrs by Annexin V-phycoerythrin/7-AAD staining based flow cytometric analysis (reference value: 96.57%); format: functional; conditions: A549, 72 h, read-out: Activity
A549 [21] = assay: Induction of apoptosis in human A549 cells assessed as early apoptotic cells at 2.5 uM after 72 hrs by Annexin V-phycoerythrin/7-AAD staining based flow cytometric analysis (reference value: 1.13%); format: functional
A549 [22] = assay: Induction of apoptosis in human A549 cells assessed as late apoptotic cells at 2.5 uM after 72 hrs by Annexin V-phycoerythrin/7-AAD staining based flow cytometric analysis (reference value: 1.84%); format: functional
A549 [23] = assay: Induction of apoptosis in human A549 cells assessed as necrotic cells at 2.5 uM after 72 hrs by Annexin V-phycoerythrin/7-AAD staining based flow cytometric analysis (reference value: 0.45%); format: functional
A549 [24] = assay: Induction of apoptosis in human A549 cells assessed as increase in PARP cleavage at 1 to 5 uM after 48 hrs by Western blot analysis; format: functional, cell-based
Summary of the method: (§3)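 A549 cells treated at the indicated concentrations for 48 h, then blotted for cleaved caspase-3 and cleaved PARP. RIPA lysis; 35 µg protein on 15% SDS-PAGE, transferred to PVDF. Blocked in 5% milk/PBST; primary antibody 1:1000 overnight at 4 °C, HRP secondary 1:20000 for 1 h, ECL. Bands quantified by densitometry versus β-actin; three separate experiments.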

A549 [25] = assay: Induction of apoptosis in human A549 cells assessed as increase in caspase-3 cleavage at 1 to 5 uM after 48 hrs by Western blot analysis; format: functional, cell-based
Summary of the method: as §3

A549 [26] = assay: Induction of apoptosis in human A549 cells after 72 hrs by Annexin V-phycoerythrin/7-AAD staining based flow cytometric analysis; format: functional, cell-based

T1 sequence (Q13547 whole entry): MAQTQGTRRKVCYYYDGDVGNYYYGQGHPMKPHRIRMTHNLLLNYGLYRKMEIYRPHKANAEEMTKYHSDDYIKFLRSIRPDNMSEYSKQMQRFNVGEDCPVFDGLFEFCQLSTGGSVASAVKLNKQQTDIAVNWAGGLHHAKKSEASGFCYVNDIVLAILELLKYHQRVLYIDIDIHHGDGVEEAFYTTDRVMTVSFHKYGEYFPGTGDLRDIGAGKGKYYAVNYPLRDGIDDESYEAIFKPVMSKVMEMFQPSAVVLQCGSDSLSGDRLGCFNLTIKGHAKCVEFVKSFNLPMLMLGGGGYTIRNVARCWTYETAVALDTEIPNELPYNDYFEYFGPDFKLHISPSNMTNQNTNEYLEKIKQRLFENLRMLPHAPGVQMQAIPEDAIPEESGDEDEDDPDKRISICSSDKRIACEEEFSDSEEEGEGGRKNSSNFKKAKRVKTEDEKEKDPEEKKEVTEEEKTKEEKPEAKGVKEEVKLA

CCNC(=O)c1cccc(CN(C(=O)CCCCCC(=O)NO)c2ccccc2OC)c1
inhibition (Homo sapiens): 20%

COc1ccccc1N(Cc1cccc(C(=O)NCCc2ccc(Cl)cc2)c1)C(=O)CCCCCC(=O)NO
inhibition (Homo sapiens): 36%

COc1ccccc1N(Cc1cccc(C(=O)NCCCCCc2ccccc2)c1)C(=O)CCCCCC(=O)NO
inhibition (Homo sapiens): 16%

COc1ccccc1N(Cc1cccc(Br)c1)C(=O)CCCCCC(=O)NO
inhibition (Homo sapiens): 21%

CCNC(=O)c1cccc(CN(C(=O)CCCCCC(=O)NO)c2ccc(OC)cc2)c1
IC50 (Histone deacetylase 1 [1]): 2.2 nM
Ratio IC50 (Histone deacetylase 1 [2]): 11.4
IC50 (MDA-MB-231): 6.87 µM
IC50 (MCF7): 6.96 µM
IC50 (A549 [3]): 2.13 µM
IC50 (MCF-10A): > 100 µM
IC50 [4]: > 100 µM
IC50 (BEAS-2B): > 100 µM
inhibition (A549 [5]): Active
Activity (A549 [6]): Dose-dependent effect
inhibition (Histone deacetylase 1 [7]): Dose-dependent effect
inhibition (Histone deacetylase 1 [8]): Dose-dependent effect
Activity (A549 [9]): 40.3%
Activity (A549 [10]): Active
Activity (A549 [11]): Active
viability at 5 µM (A549 [12]; Homo sapiens, A549, 72 h, read-out: Activity): 17.7%
Activity (A549 [13]): 23.85%
Activity (A549 [14]): 57.6%
Activity (A549 [15]): 0.89%
viability at 1 µM (A549 [16]): 69.1%
Activity (A549 [17]): 21.86%
Activity (A549 [18]): 8.17%
Activity (A549 [19]): 0.86%
viability at 2.5 µM (A549 [20]): 42%
Activity (A549 [21]): 29.35%
Activity (A549 [22]): 27.09%
Activity (A549 [23]): 1.54%
Activity (A549 [24]): Active
Activity (A549 [25]): Active
Activity (A549 [26]): Dose-dependent effect
inhibition (Homo sapiens): 51%

COc1ccccc1N(Cc1cccc(C(=O)NCCCCc2ccc(F)cc2)c1)C(=O)CCCCCC(=O)NO
inhibition (Homo sapiens): 34%

COc1ccc(N(Cc2cccc(C(=O)NCCc3ccc(F)cc3)c2)C(=O)CCCCCC(=O)NO)cc1
IC50 (Histone deacetylase 1 [1]): 2.3 nM
Ratio IC50 (Histone deacetylase 1 [2]): 10.9
IC50 (MDA-MB-231): 7.24 µM
IC50 (MCF7): 7.17 µM
IC50 (A549 [3]): 4.05 µM
IC50 (MCF-10A): > 50 µM
IC50 [4]: > 50 µM
IC50 (BEAS-2B): > 20 µM
inhibition (Homo sapiens): 53%

CCC(=O)Nc1cccc(CN(C(=O)CCCCCC(=O)NO)c2ccccc2OC)c1
inhibition (Homo sapiens): 22%

O=C(CCCCCCC(=O)Nc1ccccc1)NO [VORINOSTAT]
Activity (A549 [9]): 24.97%
Activity (A549 [12]): 23.22%
Activity (A549 [13]): 16.78%
Activity (A549 [14]): 58.86%
Activity (A549 [15]): 1.15%

COc1ccccc1N(Cc1cccc(C(=O)NCCCCc2ccccc2)c1)C(=O)CCCCCC(=O)NO
inhibition (Homo sapiens): 15%

COc1ccccc1N(Cc1cccc(NC(=O)Cc2ccccc2)c1)C(=O)CCCCCC(=O)NO
inhibition (Homo sapiens): 37%

COc1ccc(CCNC(=O)c2cccc(CN(C(=O)CCCCCC(=O)NO)c3ccccc3OC)c2)cc1
inhibition (Homo sapiens): 27%

COc1ccc(N(Cc2cccc(NC(=O)CCc3ccc(F)cc3)c2)C(=O)CCCCCC(=O)NO)cc1
inhibition (Homo sapiens): 49%

CCNC(=O)c1cccc(CN(C(=O)CCCCCC(=O)NO)c2ccc(O)cc2)c1
inhibition (Homo sapiens): 21%

COc1ccccc1N(Cc1cccc(C(=O)NCCc2ccccc2)c1)C(=O)CCCCCC(=O)NO
inhibition (Homo sapiens): 38%

COc1ccccc1N(Cc1cccc(C(=O)NCc2ccccc2)c1)C(=O)CCCCCC(=O)NO
inhibition (Homo sapiens): 38%

COc1ccccc1N(Cc1cccc(C(=O)NCCCCCCc2ccccc2)c1)C(=O)CCCCCC(=O)NO
inhibition (Homo sapiens): 4%

COc1ccccc1N(Cc1cccc(C(=O)NCCc2ccc(F)cc2)c1)C(=O)CCCCCC(=O)NO
inhibition (Homo sapiens): 39%

CCN(CC)C(=O)c1cccc(CN(C(=O)CCCCCC(=O)NO)c2ccccc2OC)c1
inhibition (Homo sapiens): 20%

Reference: ChEMBL document CHEMBL4373678, “Development of hydroxamate-based histone deacetylase inhibitors of bis-substituted aromatic amides with antitumor activities” (Medchemcomm, 2019)
